Test [1] is filed under the species Rattus norvegicus. The test can be described thus: Inhibition of platelet-activating factor-induced beta-glucuronidase release in rat PMNC at 10 uM. The format is functional.
The test system of test [2] is Thoracic aorta. Briefly: Vasodilating activity in Langendorff-perfused Sprague-Dawley rat thoracic aorta assessed as relaxation of phenylephrine-induced vasoconstriction at 10 uM relative to untreated control. Set-up: scale not given: the % may be the effect or the level left. The format is functional. In outline:
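Thoracic aortic rings were taken from Langendorff-perfused Sprague-Dawley rats weighing 200 ± 20 g. Rings were precontracted with phenylephrine, and isotonic tension was recorded. Compounds were tested at 10^-5 M. The relaxing rate was expressed as a percentage relative to the blank control.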

The subject of test [3] is Human immunodeficiency virus 1. The test can be described thus: Antiviral activity against HIV1 assessed as inhibition of viral replication at 10 uM. The format is functional, organism-based.
Test [4] has as its system PC-12. The test can be described thus: Neuroprotective activity against glutamate-induced neurotoxicity in rat PC12 cells at 10 uM. The format is functional, cell-based.
The test system of test [5] is Liver microsomes. The test can be described thus: Antioxidant activity against Fe2+-cystine induced lipid peroxidation in rat liver microsomes at 10 uM. The format is functional. Particulars: Microsome. In general terms: Microsomes from liver hold many membrane-bound enzymes, among them those of drug oxidation.
Test [6] addresses T1, Tyrosine-protein phosphatase non-receptor type 1 (Homo sapiens) (UniProt P18031).
T1 sequence (whole entry): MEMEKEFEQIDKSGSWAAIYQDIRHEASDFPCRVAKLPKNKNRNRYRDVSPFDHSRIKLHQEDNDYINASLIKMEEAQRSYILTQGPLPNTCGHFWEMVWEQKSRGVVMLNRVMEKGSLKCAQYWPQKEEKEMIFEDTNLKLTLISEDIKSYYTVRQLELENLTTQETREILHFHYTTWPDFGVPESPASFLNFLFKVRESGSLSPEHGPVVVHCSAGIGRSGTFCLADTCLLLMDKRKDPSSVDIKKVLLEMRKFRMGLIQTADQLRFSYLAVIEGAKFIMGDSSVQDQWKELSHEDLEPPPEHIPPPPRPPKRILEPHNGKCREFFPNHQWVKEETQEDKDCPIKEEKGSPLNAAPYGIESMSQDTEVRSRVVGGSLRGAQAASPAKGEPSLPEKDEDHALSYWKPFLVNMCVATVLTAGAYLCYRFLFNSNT
Briefly: Inhibition of PTB1B at 10 uM.

Here are results for five compounds from ChEMBL document CHEMBL1177748, “Homo- and heptanor-sterols and tremulane sesquiterpenes from cultures of Phellinus igniarius” (2010).

The structures appear in SMILES notation. Calls of active or inactive are those of the source. The rule behind the calls is not given here.

`C[C@H]1CC[C@H](CO)[C@H](CO)C2=C[C@](C)(CO)C[C@H]21`: the inhibition result in test [1], in test [3], in test [4], in test [5] and in test [6] was “inactive” throughout. In addition, the Activity in test [2] worked out at 35.7%.
In the case of `COc1ccc(CCN(C)CCCC(C#N)(c2ccc(OC)c(OC)c2)C(C)C)cc1OC` (stereo not given) [VERAPAMIL], the Activity in test [2] stood at 83.3%.
In the case of `CC1(C)OCC2=CC[C@H]3C(C)(C)[C@@H](O)CC[C@]3(C)[C@H]2CO1`, the inhibition result in test [1], in test [3], in test [4], in test [5] and in test [6] was “inactive” throughout. Moreover, the Activity in test [2] was 32.1%.
For `C[C@H]1CCC2=C(COC2=O)[C@@]2(O)CC(C)(C)C[C@@H]12`, the inhibition entry in test [1], in test [3], in test [4], in test [5] and in test [6] was “inactive” throughout. Also, the Activity in test [2] is listed as 46.6%.
In the case of `C[C@H]1CC[C@H](CO)[C@H](CO)C2=C[C@@](C)(CO)C[C@H]21`, the inhibition entry in test [1], in test [3], in test [4], in test [5] and in test [6] was “inactive” each time. In test [2], the Activity is listed as 45.4%.
